In ChEMBL document CHEMBL1764997, “(Z)-3-butylidenephthalide from Ligusticum porteri , an α-glucosidase inhibitor” (J Nat Prod, 2011):
pIC50, pKi: −log10 of the molar value. Active and inactive are the calls of the source. No cut-off for these calls is given here.

Legend:
[1] = tested on: Mus musculus; test: Antidiabetic activity in streptozotocin-induced diabetic ICR mouse assessed as change in blood glucose level at 31.2 mg/kg after 1.5 hrs by oral glucose tolerance test (RVb= 0.005 %); assay type: functional
[2] = tested on: Mus musculus; test: Antihyperglycemic activity in ICR mouse assessed as change in blood glucose level at 31.2 mg/kg at 1 hr by oral glucose tolerance test (RVb= 1.5 %); assay type: functional
[3] = tested on: Mus musculus; test: Antidiabetic activity in streptozotocin-induced diabetic ICR mouse assessed as change in blood glucose level at 56.2 mg/kg after 1.5 hrs by oral glucose tolerance test (RVb= 0.005 %); assay type: functional
[4] = tested on: Mus musculus; test: Antidiabetic activity in streptozotocin-induced diabetic ICR mouse assessed as change in blood glucose level at 10 mg/kg after 0.5 hr by oral glucose tolerance test (RVb= 51.9 %); assay type: functional
[5] = tested on: Mus musculus; test: Antihyperglycemic activity in ICR mouse assessed as change in blood glucose level at 56.2 mg/kg at 2 hrs by oral glucose tolerance test (RVb= -12 %); assay type: functional
[6] = tested on: Mus musculus; test: Antidiabetic activity in streptozotocin-induced diabetic ICR mouse assessed as change in blood glucose level at 31.2 mg/kg after 1 hr by oral glucose tolerance test (RVb= 10.3 %); assay type: functional
[7] = tested on: Mus musculus; test: Antidiabetic activity in streptozotocin-induced diabetic ICR mouse assessed as change in blood glucose level at 56.2 mg/kg after 0.5 hr by oral glucose tolerance test (RVb= 51.9 %); assay type: functional
[8] = tested on: Mus musculus; test: Antidiabetic activity in streptozotocin-induced diabetic ICR mouse assessed as change in blood glucose level at 31.2 mg/kg after 2 hrs by oral glucose tolerance test (RVb= -12.9 %); assay type: functional
[9] = tested on: Mus musculus; test: Antihyperglycemic activity in ICR mouse assessed as change in blood glucose level at 31.2 mg/kg after 0.5 hr by oral glucose tolerance test (RVb= 59 %); assay type: functional
[10] = tested on: Mus musculus; test: Antidiabetic activity in streptozotocin-induced diabetic ICR mouse assessed as change in blood glucose level at 31.2 mg/kg after 0.5 hr by oral glucose tolerance test (RVb= 51.9 %); assay type: functional
[11] = tested on: Mus musculus; test: Antidiabetic activity in streptozotocin-induced diabetic ICR mouse assessed as change in blood glucose level at 56.2 mg/kg after 2 hrs by oral glucose tolerance test (RVb= -12.9 %); assay type: functional
[12] = tested on: Mus musculus; test: Antihyperglycemic activity in ICR mouse assessed as change in blood glucose level at 56.2 mg/kg at 1.5 hrs by oral glucose tolerance test (RVb= 2.5 %); assay type: functional
[13] = tested on: Mus musculus; test: Antidiabetic activity in streptozotocin-induced diabetic ICR mouse assessed as change in blood glucose level at 56.2 mg/kg after 1 hr by oral glucose tolerance test (RVb= 10.3 %); assay type: functional
[14] = tested on: Mus musculus; test: Antihyperglycemic activity in ICR mouse assessed as change in blood glucose level at 56.2 mg/kg at 0.5 hr by oral glucose tolerance test (RVb= 59 %); assay type: functional
[15] = tested on: Mus musculus; test: Antidiabetic activity in streptozotocin-induced diabetic ICR mouse assessed as change in blood glucose level at 10 mg/kg after 1 hr by oral glucose tolerance test (RVb= 10.3 %); assay type: functional
[16] = tested on: Mus musculus; test: Antidiabetic activity in streptozotocin-induced diabetic ICR mouse assessed as change in blood glucose level at 10 mg/kg after 2 hrs by oral glucose tolerance test (RVb= -12.9 %); assay type: functional
[17] = tested on: Mus musculus; test: Antihyperglycemic activity in ICR mouse assessed as change in blood glucose level at 31.2 mg/kg at 1.5 hrs by oral glucose tolerance test (RVb= 2.5 %); assay type: functional
[18] = tested on: Mus musculus; test: Antihyperglycemic activity in ICR mouse assessed as change in blood glucose level at 56.2 mg/kg at 1 hr by oral glucose tolerance test (RVb= 1.5 %); assay type: functional
[19] = molecular target: Alpha-glucosidase MAL62 (Saccharomyces cerevisiae) (UniProt P07265); test: (§1) Inhibition of yeast alpha-glucosidase assessed as inhibition of p-nitrophenyl-alpha-D-glucopyranoside substrate hydrolysis after 35 mins by spectroscopy
Alpha-glucosidase MAL62 (Saccharomyces cerevisiae), sequence (P07265 whole entry): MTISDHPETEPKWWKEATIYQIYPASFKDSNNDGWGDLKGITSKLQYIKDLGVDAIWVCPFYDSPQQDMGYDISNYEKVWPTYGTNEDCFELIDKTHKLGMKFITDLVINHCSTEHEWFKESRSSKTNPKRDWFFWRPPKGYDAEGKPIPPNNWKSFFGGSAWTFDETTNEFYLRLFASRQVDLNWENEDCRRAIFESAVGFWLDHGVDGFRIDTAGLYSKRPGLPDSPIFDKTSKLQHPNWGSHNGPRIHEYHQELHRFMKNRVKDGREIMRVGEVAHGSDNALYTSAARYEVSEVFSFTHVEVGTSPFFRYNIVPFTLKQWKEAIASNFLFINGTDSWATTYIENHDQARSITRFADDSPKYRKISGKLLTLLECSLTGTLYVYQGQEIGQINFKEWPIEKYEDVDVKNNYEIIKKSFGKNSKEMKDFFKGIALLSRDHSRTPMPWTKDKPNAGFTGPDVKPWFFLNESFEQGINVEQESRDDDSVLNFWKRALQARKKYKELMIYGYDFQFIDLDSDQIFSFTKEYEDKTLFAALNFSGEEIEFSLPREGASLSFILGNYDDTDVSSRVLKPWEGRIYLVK

[20] = tested on: Mus musculus; test: Antihyperglycemic activity in ICR mouse assessed as change in blood glucose level at 31.2 mg/kg at 2 hrs by oral glucose tolerance test (RVb= -12 %); assay type: functional
[21] = tested on: Mus musculus; test: Antidiabetic activity in streptozotocin-induced diabetic ICR mouse assessed as change in blood glucose level at 10 mg/kg after 1.5 hrs by oral glucose tolerance test (RVb= 0.005 %); assay type: functional
[22] = tested on: Mus musculus; test: Antihyperglycemic activity in ICR mouse assessed as change in blood glucose level at 20 mg/kg after 1.5 hrs by oral glucose tolerance test (RVb= 2.5 %); assay type: functional
[23] = tested on: Mus musculus; test: Antihyperglycemic activity in ICR mouse assessed as change in blood glucose level at 10 mg/kg after 0.5 hr by oral glucose tolerance test (RVb= 59 %); assay type: functional
[24] = tested on: Mus musculus; test: Antidiabetic activity in streptozotocin-induced diabetic ICR mouse assessed as change in blood glucose level at 10 mg/kg after 1 hr by oral sucrose tolerance test (RVb= 11.4 %); assay type: functional
In short: (§2)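 NAD (40 mg/kg ip) then STZ (100 mg/kg ip, 15 min later) diabetic male ICR mice, glucose >140 mg/dL after 7 days. Animals fasted 12 h, dosed orally in 0.05% Tween 80/saline, and given oral sucrose 2 g/kg 30 min later.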

[25] = species: Mus musculus; test: Inhibition of alpha-glucosidase in streptozotocin-induced diabetic ICR mouse intestine assessed as lowering of blood glucose levels; assay type: functional, organism-based; in short: as §2
[26] = tested on: Mus musculus; test: Antihyperglycemic activity in ICR mouse assessed as change in blood glucose level at 10 mg/kg after 2 hrs by oral glucose tolerance test (RVb= -12 %); assay type: functional
[27] = tested on: Mus musculus; test: Antidiabetic activity in streptozotocin-induced diabetic ICR mouse assessed as change in blood glucose level at 10 mg/kg after 0.5 hr by oral sucrose tolerance test (RVb= 56 %); assay type: functional; in short: as §2
[28] = tested on: Mus musculus; test: Antidiabetic activity in streptozotocin-induced diabetic ICR mouse assessed as change in blood glucose level at 56.2 mg/kg after 1.5 hrs by oral sucrose tolerance test (RVb= 6.1 %); assay type: functional; in short: as §2
[29] = tested on: Mus musculus; test: Antihyperglycemic activity in ICR mouse assessed as change in blood glucose level at 20 mg/kg after 2 hrs by oral glucose tolerance test (RVb= -12 %); assay type: functional
[30] = tested on: Mus musculus; test: Antihyperglycemic activity in ICR mouse assessed as change in blood glucose level at 10 mg/kg after 1 hr by oral glucose tolerance test (RVb= 1.5 %); assay type: functional
[31] = tested on: Mus musculus; test: Antihyperglycemic activity in ICR mouse assessed as change in blood glucose level at 20 mg/kg after 0.5 hr by oral glucose tolerance test (RVb= 59 %); assay type: functional
[32] = tested on: Mus musculus; test: Antidiabetic activity in streptozotocin-induced diabetic ICR mouse assessed as change in blood glucose level at 56.2 mg/kg after 1 hr by oral sucrose tolerance test (RVb= 11.4 %); assay type: functional; in short: as §2
[33] = tested on: Mus musculus; test: Antihyperglycemic activity in ICR mouse assessed as change in blood glucose level at 20 mg/kg after 1 hr by oral glucose tolerance test (RVb= 1.5 %); assay type: functional
[34] = tested on: Mus musculus; test: Antidiabetic activity in streptozotocin-induced diabetic ICR mouse assessed as change in blood glucose level at 10 mg/kg after 2 hrs by oral sucrose tolerance test (RVb= -4.3 %); assay type: functional; in short: as §2
[35] = tested on: Mus musculus; test: Antidiabetic activity in streptozotocin-induced diabetic ICR mouse assessed as change in blood glucose level at 56.2 mg/kg after 2 hrs by oral sucrose tolerance test (RVb= -4.3 %); assay type: functional; in short: as §2
[36] = tested on: Mus musculus; test: Antihyperglycemic activity in ICR mouse assessed as change in blood glucose level at 10 mg/kg after 1.5 hrs by oral glucose tolerance test (RVb= 2.5 %); assay type: functional
[37] = tested on: Mus musculus; test: Antidiabetic activity in streptozotocin-induced diabetic ICR mouse assessed as change in blood glucose level at 10 mg/kg after 1.5 hrs by oral sucrose tolerance test (RVb= 6.1 %); assay type: functional; in short: as §2
[38] = molecular target: Alpha-glucosidase MAL62 (Saccharomyces cerevisiae, UniProt P07265); test: as §1
Alpha-glucosidase MAL62, sequence (P07265 whole entry): as above

[39] = tested on: Mus musculus; test: Antidiabetic activity in streptozotocin-induced diabetic ICR mouse assessed as change in blood glucose level at 56.2 mg/kg after 0.5 hr by oral sucrose tolerance test (RVb= 56 %); assay type: functional; in short: as §2

SMILES	Activity [1] [%]	Activity [3] [%]	Activity [4] [%]	Activity [6] [%]	Activity [7] [%]	Activity [8] [%]	Activity [10] [%]	Activity [11] [%]	Activity [13] [%]	Activity [15] [%]	Activity [16] [%]	Activity [19]	Activity [21] [%]	other results
CCC/C=C1\OC(=O)C2=C[C@H]3CC[C@]21C1C2=C(CC[C@H]13)/C(=C\CCC)OC2=O (some centres undefined)	23	25	32	32	57	8.8	44	8.9	52	5.7	-5.5	inactive	5.7	Activity [2]: -28%; Activity [5]: -27%; Activity [9]: 3.8%; Activity [12]: -13%; Activity [14]: 41%; Activity [17]: -35%; Activity [18]: -3.8%; Activity [20]: -50%
C=CCc1cc(OC)c2c(c1)OCO2												inactive		
CCCC=C1OC(=O)c2ccccc21 [(E)-BUTYLIDENEPHTHALIDE]	-0.3	-12	35	3.3	12	-9.1	27	-21.7	-5.2	3.5	-7.4	Dose-dependent effect	1.5	Activity [22]: -18%; Activity [23]: -9%; Activity [24]: 19%; inhibition [25]: Active; Activity [26]: -42%; Activity [27]: 41%; Activity [28]: 2.5%; Activity [29]: -23%; Activity [30]: -24%; Activity [31]: 20%; Activity [32]: 7.6%; Activity [33]: -6.9%; Activity [34]: 6.7%; Activity [35]: 6.4%; Activity [36]: -41%; Activity [37]: 16%; pIC50 [38]: 2.63; pKi [38]: 2.31; Activity [39]: 23%
